From ChEMBL document CHEMBL1125654, “New inhibitors of human renin that contain novel replacements at the P2 site” (J Med Chem, 1991)

Experiments:
[1] = Partition coefficient (logD7.4); conditions: octanol/water
Renin [2] = target: T1, Renin (Homo sapiens, UniProt P00797); test: Inhibitory activity against monkey plasma renin.; format: cell-free, Cercopithecidae; conditions: target entry is the homologue from another species
T1 sequence (P00797 whole entry): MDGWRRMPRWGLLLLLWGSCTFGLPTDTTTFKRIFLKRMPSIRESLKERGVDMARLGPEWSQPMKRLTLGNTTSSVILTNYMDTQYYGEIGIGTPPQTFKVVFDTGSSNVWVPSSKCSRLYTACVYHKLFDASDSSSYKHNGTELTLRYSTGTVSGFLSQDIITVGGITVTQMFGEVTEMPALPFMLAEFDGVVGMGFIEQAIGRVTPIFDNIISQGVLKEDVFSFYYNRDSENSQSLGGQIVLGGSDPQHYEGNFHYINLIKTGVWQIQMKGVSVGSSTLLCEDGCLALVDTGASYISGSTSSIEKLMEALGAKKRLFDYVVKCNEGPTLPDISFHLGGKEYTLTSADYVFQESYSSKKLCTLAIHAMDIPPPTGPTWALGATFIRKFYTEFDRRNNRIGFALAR
How it was run: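 Plasma from salt-depleted, furosemide-treated monkeys (native renin and angiotensinogen) incubated with maleate buffer (pH 6.0), PMSF and inhibitor in DMSO for 60 min at 37 °C. Plasma renin activity was 3–8 ng AI/mL per h. Percent inhibition was taken vs DMSO vehicle tubes, and IC50 from six concentrations by nonlinear regression.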

Renin [3] = target: T1, Renin; test: Inhibitory activity against human plasma renin; format: cell-free

Structure (SMILES)	logD ([1]; pH 7.4, logD)	IC50 (Renin [2]) [nM]	IC50 (Renin [3]) [nM]	logD ([1]; pH 7.4)
CCC(C)CNC(=O)C[C@H](O)C(CC(C)C)NC(=O)C(CCCn1cccc1)NC(=O)C(Cc1cccc2ccccc12)Cc1cccc2ccccc12 (stereo not given in full)	7.09	390	540	
CC(C)(C)OC(=O)NCC#CCC(NC(=O)C(Cc1ccccc1)NS(=O)(=O)N1CCOCC1)C(=O)NC(CC1CCCCC1)[C@@H](O)CC(=O)N1CCOC(CCN)C1 (stereo in doubt; 61b)	3.13	700		
CC(C)CC(NC(=O)C(CCCC/N=C(/N)N[N+](=O)[O-])NC(=O)C(Cc1cccc2ccccc12)Cc1cccc2ccccc12)[C@@H](O)CC(=O)N1CCOC(CCN)C1 (stereo not given in full)		40	45	4.09
CC(C)CC(NC(=O)C[C@H](O)C(CC(C)C)NC(=O)C(CCCCNC(=O)OCc1ccccc1)NC(=O)C(Cc1cccc2ccccc12)Cc1cccc2ccccc12)C(=O)NCc1ccccc1 (stereo not given in full)	7.69	8000	2900	
CCC(C)CNC(=O)C[C@H](O)C(CC(C)C)NC(=O)C(CCCCn1cccc1)NC(=O)C(Cc1cccc2ccccc12)Cc1cccc2ccccc12 (stereo not given in full)	7.21	144	87	
C/N=C(\S)NCCCCC(NC(=O)C(CC(=O)N1CCOCC1)Cc1cccc2ccccc12)C(=O)NC(CC1CCCCC1)[C@@H](O)CC(=O)N1CCOC(CCN)C1 (stereo not given in full)	1.68	36	20	
CS/C(=N\CCCCC(NC(=O)C(CC(=O)N1CCOCC1)Cc1cccc2ccccc12)C(=O)NC(CC(C)C)[C@@H](O)CC(=O)N1CCOC(CCN)C1)NC#N (stereo not given in full)	1.68	350		
CC(=O)NCC#CCC(NC(=O)C(Cc1ccccc1)NS(=O)(=O)N1CCOCC1)C(=O)NC(CC1CCCCC1)[C@@H](O)CC(=O)N1CCOC(CCN)C1 (stereo not given in full)	2.12	0.5		
CNC(=S)NCCCCC(NC(=O)C(Cc1cccc2ccccc12)Cc1cccc2ccccc12)C(=O)NC(CC(C)C)[C@@H](O)C(F)(F)C(=O)N1CCOC(CCN)C1 (stereo not given in full)	5.5	350		

Continued by falling IC50 (Renin [2]), values first:

logD ([1]; pH 7.4, logD)	IC50 (Renin [2]) [nM]	IC50 (Renin [3]) [nM]	Structure (SMILES)	logD ([1]; pH 7.4)
4.4	4150	> 10000	CCC(C)CNC(=O)C[C@H](O)C(CC(C)C)NC(=O)C(CCNC(C)=O)NC(=O)C(Cc1cccc2ccccc12)Cc1cccc2ccccc12 (stereo not given in full)	
5.25	3490	2580	CCC(C)CNC(=O)C[C@H](O)C(CC(C)C)NC(=O)C(CCCCN)NC(=O)C(Cc1cccc2ccccc12)Cc1cccc2ccccc12 (stereo not given in full)	
7.37	248	150	CCC(C)CNC(=O)C[C@H](O)C(CC(C)C)NC(=O)C(CC#CCNC(=O)OCc1ccccc1)NC(=O)C(Cc1cccc2ccccc12)Cc1cccc2ccccc12 (stereo not given in full)	
6.6	138	58	CCC(C)CNC(=O)C[C@H](O)C(CC(C)C)NC(=O)C(CCCCNC(=S)Nc1ccccc1)NC(=O)C(Cc1cccc2ccccc12)Cc1cccc2ccccc12 (stereo not given in full)	
5.31	89	50	CCC(C)CNC(=O)C[C@H](O)C(CC(C)C)NC(=O)C(CCCCNC(N)=O)NC(=O)C(Cc1cccc2ccccc12)Cc1cccc2ccccc12 (stereo not given in full)	
	41	29	CCC(C)CNC(=O)C[C@H](O)C(CC(C)C)NC(=O)C(CC#CCNC(C)=O)NC(=O)C(Cc1cccc2ccccc12)Cc1cccc2ccccc12 (stereo in doubt; 55b)	5.06
4.38	36	6.2	CCC(C)CNC(=O)C[C@H](O)C(CC(C)C)NC(=O)C(CCCCNC(C)=O)NC(=O)C(Cc1cccc2ccccc12)Cc1cccc2ccccc12 (stereo not given in full)	
2.64	27		CNC(=S)NCCCCC(NC(=O)C(Cc1ccccc1)S(=O)(=O)C(C)(C)C)C(=O)NC(CC1CCCCC1)[C@@H](O)CC(=O)N1CCOC(CCN)C1 (stereo not given in full)	
5.44	8.7		NCCC1CN(C(=O)C[C@H](O)C(CC2CCCCC2)NC(=O)C(CC#CCNC=O)NC(=O)C(Cc2cccc3ccccc23)Cc2cccc3ccccc23)CCO1 (stereo not given in full)	
2.9	3.3		C/N=C(\S)NCC#CCC(NC(=O)C(Cc1ccccc1)NS(=O)(=O)N1CCOCC1)C(=O)NC(CC1CCCCC1)[C@@H](O)CC(=O)N1CCOC(CCN)C1 (stereo not given in full)	
